High-throughput results deposited in PubChem BioAssay by several laboratories.
WT yeast gro inh: growth inhibition of WT strain, primary screen, mitochondrial fusion inhibitor project, WT and mutant strains, chemical genetic | mitochondrial fusion phenotypic screen | inhibition, % at 10 µM | 190,000 compounds, 2.1% hits; in the data active = inhibition above about 58%; tested in S. cerevisiae
14-3-3 Bad PPI: inhibitors of 14-3-3 zeta/Bad binding, primary screen, biochemical, TR-FRET, bovine 14-3-3 zeta | 14-3-3 protein zeta/delta (Bos taurus), P63103 | TR-FRET 14-3-3zeta/Dy647-pBad peptide displacement, 1 h | inhibition, % at 21.7 µM | 220,000 compounds, 0.71% hits | AID 781, 2007;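 active = inhibition above about 70%, limit read from the data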;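 also: 0% = full 14-3-3 plus peptide FRET controls and 100% = background without 14-3-3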
Target sequence (P63103 whole entry, looked up): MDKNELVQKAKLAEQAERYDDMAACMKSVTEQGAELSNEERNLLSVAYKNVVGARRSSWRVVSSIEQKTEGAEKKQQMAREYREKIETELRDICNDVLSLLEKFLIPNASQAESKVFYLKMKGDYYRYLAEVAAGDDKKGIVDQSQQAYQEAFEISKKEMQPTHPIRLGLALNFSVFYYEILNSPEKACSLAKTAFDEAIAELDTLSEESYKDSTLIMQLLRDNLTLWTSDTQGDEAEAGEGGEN
RBBP9 inh: human RBBP9 inhibitors, primary screen, biochemical, fluorescence polarization, FP-Rh probe, HTS | recombinant RBBP9 | inhibition, % at 7.94 µM | 220,000 compounds, 0.2% hits;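 active = inhibition above the campaign mean of all tested compounds plus 3 SD, cut at about 14% in these data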;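 also: plate controls were DMSO wells with RBBP9 for no effect and wells lacking RBBP9 protein for full effect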
Target sequence (O75884 whole entry, looked up): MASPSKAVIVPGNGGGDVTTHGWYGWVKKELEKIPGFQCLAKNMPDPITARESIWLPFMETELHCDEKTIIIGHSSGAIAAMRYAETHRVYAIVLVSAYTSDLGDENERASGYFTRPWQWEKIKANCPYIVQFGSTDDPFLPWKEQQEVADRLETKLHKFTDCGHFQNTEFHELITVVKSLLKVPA
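Material: RBBP9 protein. Amount: RBBP9 at 2.5 µM in dispensed solution, before mixing. Schedule: 30 min then 45 min, 25 °C. Medium: Tris buffer pH 8.0, NaCl, Pluronic. Measured by: fluorescence polarization. Measure: percent inhibition from mP, scaled between DMSO and no-protein wells. Replication: one well per compound.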
KCC2 mod: KCC2 cotransporter modulators, thallium flux, primary screen, cell-based, HEK293 KCC2, FluoZin-2 fluorescence, MLSMR; Solute carrier family 12 member 5 (Homo sapiens), Q9H2X9; KCC2 cells, thallium flux FluoZin-2 fluorescence; B-score of Tl+ flux slope (higher = more flux/activation; lower = inhibition) at 10 µM; 190,000 compounds, 2.2% hits;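 active = thallium flux slope and its plate-corrected score both differing from the plate sample mean at a set confidence after two filtering rounds, in either direction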;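 also: slope of fluorescence scaled to starting intensity during 10 to 20 s after thallium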
ROMK mod: ROMK potassium channel modulators, primary screen, cell-based, thallium flux, MLSMR library. Tet-inducible ROMK, thallium flux fluorescence; actives lie on both sides. 130,000 compounds, 2% hits. B-score at 10 µM. AID 1918, 2009. ATP-sensitive inward rectifier potassium channel 1 (Homo sapiens), P48048;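 active = signal ratio slope over the read window, or its plate-corrected B-score, at least 3 SD from the plate mean, either direction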;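 also: B-score of the F/F0 ratio slope over 7 to 12 s after thallium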
NCF1 inh: p47phox/p22phox peptide binding inhibitors, primary screen, biochemical, uHTS, NADPH oxidase regulatory subunit. inhibition, % at 24.7 µM. fluorescence polarization, 2 h. AID 1274, 2008. Neutrophil cytosol factor 1 (Homo sapiens), P14598. 220,000 compounds, 0.53% hits;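 active = inhibition above about 30%, limit read from the data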;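 also: 0% = p47phox with labelled peptide and 100% = labelled peptide alone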
ROMK retest: ROMK channel modulator hit retest, confirmation, cell-based, thallium flux, duplicate, resupplied hits; shares compounds with ROMK mod; fluorescence ratio; hits give low values; normalized thallium flux (F/F0 slope) at 10 µM; 3,000 compounds, 54% hits; AID 1917, 2009;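 active = Flux at 10 µM at least 3 SD below or above vehicle control mean in one or both replicates; inconclusive = no clear call, values can overlap the other calls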
An asterisk follows results filed as active. A selection: hits, their analogues and other compounds. The true share with any hit is near 5.8%.

What do the screens show for `O=C(NCc1cccnc1)/C(=C/c1ccc(-c2cccc(C(F)(F)F)c2)o1)NC(=O)c1ccccc1`?
WT yeast gro inh: -13.4; 14-3-3 Bad PPI: 0.3; RBBP9 inh: -7.5; KCC2 mod: -3.32; ROMK mod: -5.05*; NCF1 inh: -13.0; ROMK retest: 0.0541*

Results for Cn1c(O)c(N=NC(=O)C2COc3ccccc3O2)c2ccccc21 (stereo not drawn) ?
14-3-3 Bad PPI: -8.2; RBBP9 inh: -7.3; KCC2 mod: -0.229; ROMK mod: 0.175; NCF1 inh: -2.0

What do the screens show for `CC(C)CCNC(=O)C(c1ccc(O)cc1)N(C(=O)C1COc2ccccc2O1)c1cccc(O)c1` (stereo not drawn)?
WT yeast gro inh: 0.0; 14-3-3 Bad PPI: -8.6; RBBP9 inh: -2.2; KCC2 mod: -0.971; ROMK mod: -2.68*; NCF1 inh: -3.9; ROMK retest: 0.055*

Results for COc1ccc(/C=C/C(=O)N(Cc2cccs2)C2CCS(=O)(=O)C2)cc1 (stereo not drawn) ?
14-3-3 Bad PPI: -1.5; RBBP9 inh: -10.2; KCC2 mod: -0.661; NCF1 inh: -37.8

How did O=C(CCl)N(c1ccc(Cl)cc1)c1c[nH]c2ccccc12 do in these assays?
WT yeast gro inh: 14.3; 14-3-3 Bad PPI: 3.6; RBBP9 inh: -5.1; KCC2 mod: -1.51; ROMK mod: -2.22; NCF1 inh: -9.0; ROMK retest: 0.0557*

What do the screens show for `O=C(NCc1cccnc1)/C(=C/c1ccc(-c2ccc(Cl)cc2)o1)S(=O)(=O)c1ccccc1`?
WT yeast gro inh: 5.9; 14-3-3 Bad PPI: -16.7; RBBP9 inh: -4.6; KCC2 mod: -0.619; NCF1 inh: -13.2; ROMK retest: 0.0553*

Results for CSc1ncc(Cl)c(C(=O)Nc2cccc(C)c2)n1 ?
WT yeast gro inh: -5.9; 14-3-3 Bad PPI: -2.9; RBBP9 inh: -7.4; KCC2 mod: -1.71; NCF1 inh: -4.2

How did Cc1[nH][nH]c(=O)c1C(c1c(C)[nH][nH]c1=O)c1cn(Cc2ccc(Cl)c(Cl)c2)c2ccccc12 do in these assays?
WT yeast gro inh: 71.0*; 14-3-3 Bad PPI: -3.4; RBBP9 inh: -2.6; KCC2 mod: -2.15; NCF1 inh: -10.0; ROMK retest: 0.0559*

How did CCSc1nnc2c(n1)OC1(CCCC1)Nc1ccccc1-2 do in these assays?
WT yeast gro inh: 10.4; 14-3-3 Bad PPI: 1.5; RBBP9 inh: -10.8; KCC2 mod: -0.534; NCF1 inh: -8.3

How did C=CCc1cccc2cc(C(=O)NC(C)(C)C)c(=O)oc12 do in these assays?
WT yeast gro inh: -7.2; 14-3-3 Bad PPI: 6.8; RBBP9 inh: -4.8; KCC2 mod: -0.121; ROMK mod: 7.42*; NCF1 inh: -14.1; ROMK retest: 0.0718

What do the screens show for `C/C(=N\NC(=S)Nc1c(C)cccc1C)c1ccc(O)cc1`?
14-3-3 Bad PPI: -3.0; RBBP9 inh: -1.1; KCC2 mod: 0.0696; NCF1 inh: -9.0; ROMK retest: 0.0784

How did O=C(O)C1CCC(Cn2c(SCc3cc(=O)n4cc(Cl)ccc4n3)nc3ccsc3c2=O)CC1 (stereo not drawn) do in these assays?
WT yeast gro inh: -1.6; 14-3-3 Bad PPI: -2.1; RBBP9 inh: -2.4; KCC2 mod: -2.44; ROMK mod: 1.25; NCF1 inh: -10.8

What do the screens show for `CC(CSc1nc2ccccc2s1)Cn1c(N2CCCC2)nc2c1c(=O)[nH]c(=O)n2C` (stereo not drawn)?
WT yeast gro inh: 18.1; 14-3-3 Bad PPI: -9.1; RBBP9 inh: -12.4; ROMK mod: -3.07*; NCF1 inh: 0.5; ROMK retest: 0.0599*

What do the screens show for `Cc1ccc(C)c(N2CCN(S(=O)(=O)c3ccc4[nH]c(=O)c(=O)[nH]c4c3)CC2)c1`?
WT yeast gro inh: 2.4; 14-3-3 Bad PPI: -4.2; RBBP9 inh: -6.2; KCC2 mod: 0.0251; ROMK mod: 3.86*; NCF1 inh: -1.2; ROMK retest: inconclusive

How did O=C(COc1ccc2ccccc2c1)NNC(=O)c1cnccn1 do in these assays?
WT yeast gro inh: -4.9; 14-3-3 Bad PPI: -5.0; RBBP9 inh: -4.6; KCC2 mod: 0.426; ROMK mod: -1.23; NCF1 inh: -12.5

What do the screens show for `N=C1C(c2ccccc2)=C(O)CN1c1cccc2ccccc12`?
WT yeast gro inh: -5.5; 14-3-3 Bad PPI: -3.6; RBBP9 inh: -10.7; KCC2 mod: 0.828; NCF1 inh: -6.3

How did COc1ccc(/C=C2\SC(=S)N(CC(=O)N3CCN(C)CC3)C2=O)cc1 do in these assays?
14-3-3 Bad PPI: -6.1; RBBP9 inh: -12.3; KCC2 mod: -0.0737; NCF1 inh: -12.6

What do the screens show for `Cc1ccc(C)c(-c2csc(N)c2C(=O)OC(C)C)c1`?
WT yeast gro inh: 21.3; 14-3-3 Bad PPI: 1.4; RBBP9 inh: -4.7; KCC2 mod: -0.22; ROMK mod: 2.7*; NCF1 inh: -4.1; ROMK retest: 0.0781

Results for O=C(c1ccccn1)N(Cc1ccco1)C1(C(=O)NC2CCCC2)CCCCC1 ?
WT yeast gro inh: 13.3; 14-3-3 Bad PPI: 0.1; RBBP9 inh: -22.9; KCC2 mod: 0.687; ROMK mod: 1.05; NCF1 inh: -1.4

What do the screens show for `COc1cc(CNCCNC(=O)c2nonc2N)ccc1OCc1ccc(Cl)cc1`?
WT yeast gro inh: 9.2; 14-3-3 Bad PPI: 3.1; RBBP9 inh: -2.8; KCC2 mod: 0.639; ROMK mod: -3.07*; NCF1 inh: -7.2; ROMK retest: 0.0525*

How did Nc1nonc1C(=O)NCCNCc1cc(Br)ccc1OCc1ccccc1F do in these assays?
WT yeast gro inh: 23.3; 14-3-3 Bad PPI: 8.7; RBBP9 inh: 0.7; KCC2 mod: -2.12; ROMK mod: -4.15*; NCF1 inh: -9.7; ROMK retest: 0.0489*

What do the screens show for `c1ccc2sc(Sc3ncnc4sccc34)nc2c1`?
WT yeast gro inh: -26.5; 14-3-3 Bad PPI: -26.1; RBBP9 inh: -6.5; KCC2 mod: 0.347; NCF1 inh: -37.0; ROMK retest: 0.0781

Results for COc1cccc(N2CCN(c3ncnc4c3[nH]c3ccc(F)cc34)CC2C)c1 (stereo not drawn) ?
WT yeast gro inh: 79.1*; 14-3-3 Bad PPI: -4.3; RBBP9 inh: -6.2; KCC2 mod: -1.02; ROMK mod: -2.95*; NCF1 inh: -23.7; ROMK retest: 0.057*

What do the screens show for `CC(C)C(OC(=O)c1ccccc1)c1nccc2ccccc12` (stereo not drawn)?
14-3-3 Bad PPI: -5.7; RBBP9 inh: -4.0; KCC2 mod: -0.632; ROMK mod: -0.0797; NCF1 inh: -14.1
